Assay results published in ChEMBL document CHEMBL4052804, “Design and synthesis of piperazine acetate podophyllotoxin ester derivatives targeting tubulin depolymerization as new anticancer agents” (Bioorg Med Chem Lett, 2017).

What was measured:
L02 = test: Cytotoxicity against human L02 cells after 24 hrs by MTT assay; format: cell-based; settings: L02, 24 h
How it was run: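 Normal human liver L02 cells were tested at multiple concentrations in an MTT assay. Output is the median cytotoxic concentration (CC50).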

MCF7 [1] = test: Cell cycle arrest in human MCF7 cells assessed as accumulation at G2/M phase at 0.3 uM after 12 hrs by propidium iodide staining based flow cytometric method (reference value: 5.43 to 13.68%); format: functional
MCF7 [2] = test: Cell cycle arrest in human MCF7 cells assessed as accumulation at G2/M phase at 0.6 uM after 12 hrs by propidium iodide staining based flow cytometric method (reference value: 5.43 to 13.68%); format: functional
MCF7 [3] = test: Cell cycle arrest in human MCF7 cells assessed as accumulation at G1 phase at 0.6 uM after 4 hrs by propidium iodide staining based flow cytometric method (reference value: 60.19 to 60.87%); format: functional
MCF7 [4] = test: Cell cycle arrest in human MCF7 cells assessed as accumulation at S phase at 0.6 uM after 4 hrs by propidium iodide staining based flow cytometric method (reference value: 29.55 to 32.22%); format: functional
MCF7 [5] = test: Induction of apoptosis in human MCF7 cells assessed as viable cells at 2 uM after 24 hrs by Annexin-V-FITC/propidium iodide staining based flow cytometric method (reference value: 91.6 to 92.7%); format: functional; settings: MCF7, 24 h, read-out: Activity
MCF7 [6] = test: Induction of apoptosis in human MCF7 cells assessed as necrotic cells at 2 uM after 24 hrs by Annexin-V-FITC/propidium iodide staining based flow cytometric method (reference value: 2.35 to 2.49%); format: functional
MCF7 [7] = test: Induction of apoptosis in human MCF7 cells assessed as late apoptotic cells at 4 uM after 24 hrs by Annexin-V-FITC/propidium iodide staining based flow cytometric method (reference value: 2 to 3.7%); format: functional
MCF7 [8] = test: Induction of apoptosis in human MCF7 cells assessed as early apoptotic cells at 8 uM after 24 hrs by Annexin-V-FITC/propidium iodide staining based flow cytometric method (reference value: 2.36 to 2.86%); format: functional
MCF7 [9] = test: Induction of apoptosis in human MCF7 cells assessed as late apoptotic cells at 12 uM after 24 hrs by Annexin-V-FITC/propidium iodide staining based flow cytometric method (reference value: 2 to 3.7%); format: functional

`COc1cc([C@@H]2c3cc4c(cc3[C@H](OC(=O)CN3CCN(c5ccc(Cl)c(Cl)c5)CC3)[C@H]3COC(=O)[C@H]23)OCO4)cc(OC)c1OC` was tested. Which IC50 (L02) did it give?
The IC50 was > 100 µM.

And the Activity (MCF7 [1])?
The Activity was 37.72%.

What about the Activity (MCF7 [2]) of the same molecule?
The Activity was 60.98 - 69.25%.

And the Activity (MCF7 [3])?
Its Activity is 46.58%.

What about the Activity (MCF7 [4]) of the same molecule?
The Activity was 23.99%.

What about the viability at 2 µM (MCF7 [5]) of the same molecule?
Its viability at 2 µM is 81.2%.

And the Activity (MCF7 [6])?
Its Activity is 2.61%.

What about the Activity (MCF7 [7]) of the same molecule?
The Activity was 10.5%.

And the Activity (MCF7 [8])?
Its Activity is 14.7%.

What about the Activity (MCF7 [9]) of the same molecule?
Its Activity is 20.4%.
